# Assay outcomes: PubChem, several laboratories
# In the library only some 2.9% were active in any assay of this set; here they are far more common.
# ADAM17 inh – ADAM17 inhibition, QFRET primary screen; 370,000 compounds, 0.83% hits; P78536; recombinant ADAM17, EDANS/DABCYL FRET peptide cleavage; inhibition, % at 6.95 µM;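 active = inhibition above the mean of compounds lying between control limits plus 3 SD, set per campaign, cut at about 8.5% in these data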;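 also: 0% = DMSO-only wells as the low control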
# Target sequence (P78536 215-824 limits assumed): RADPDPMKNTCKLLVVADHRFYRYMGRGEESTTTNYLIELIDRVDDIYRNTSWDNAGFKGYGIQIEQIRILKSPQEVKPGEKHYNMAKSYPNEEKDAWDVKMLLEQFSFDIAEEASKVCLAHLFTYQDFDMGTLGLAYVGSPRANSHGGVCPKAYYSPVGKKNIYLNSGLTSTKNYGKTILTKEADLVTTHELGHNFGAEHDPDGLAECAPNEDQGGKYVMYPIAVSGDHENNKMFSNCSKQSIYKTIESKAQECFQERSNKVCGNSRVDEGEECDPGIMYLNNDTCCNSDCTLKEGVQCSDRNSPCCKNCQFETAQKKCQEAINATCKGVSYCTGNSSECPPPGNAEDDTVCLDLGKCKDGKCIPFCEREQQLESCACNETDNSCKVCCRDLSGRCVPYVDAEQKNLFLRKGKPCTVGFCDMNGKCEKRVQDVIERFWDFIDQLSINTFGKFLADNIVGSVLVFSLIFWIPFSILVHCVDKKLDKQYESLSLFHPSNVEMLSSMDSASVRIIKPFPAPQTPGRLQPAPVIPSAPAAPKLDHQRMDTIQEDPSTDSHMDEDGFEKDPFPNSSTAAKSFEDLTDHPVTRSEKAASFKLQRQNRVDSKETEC
# FAS-TE inh – inhibitors of human fatty acid synthase thioesterase domain; P49327; inhibition, % at 15 µM; recombinant FAS-TE, OMFH fluorogenic substrate, fluorescence endpoint; 360,000 compounds, 0.67% hits;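 active = compounds whose normalised, plate-corrected inhibition of enzyme fluorescence in the single-dose primary screen is 50% or more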;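 also: 0% = DMSO with enzyme and 100% = substrate without enzyme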
# CendR NRP1 mod – NRP-1/CendR interaction modulation | O14786 | FAM-RPARPAR peptide binding to NRP-1, fluorescence polarization | inhibition, % at 25 µM | 360,000 compounds, 0.85% hits | AID 602438;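 active = inhibition or corrected inhibition above about 18%, plus a signal ratio from 0.5 to 1.5, limit read from the data, passing the limit was not always enough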
# Arrestin-AP2 inh – blocks beta-arrestin peptide binding to AP2 adaptin | FITC-arrestin peptide / GST-AP2 beads, flow cytometry; AP2 beta2 appendage carries R879A mutation | inhibition, % at 10 µM | 340,000 compounds, 0.31% hits;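 active = inhibition above a set limit, near 3 SD of compounds lacking own fluorescence, cut at about 54% in these data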;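 also: plate controls were DMSO wells for no effect and 5 µM unlabelled arrestin peptide for full effect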
#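 Material – AP2 appendage R879A on GSH beads · Buffer or medium – PBS with 0.05% Tween 20 and 0.1% BSA · Probe or stimulus – fluorescein-tagged arrestin peptide at 50 nM final · Incubation – compound with beads 12 min RT, then probe 1 h RT · Detection – high-throughput flow cytometry of beads, ex 488, em 535 nm · Evaluation – percent response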
# CaV13 ICDI inh – Disruptors of the CACNA1D IQ motif to Ca2+-dependent inactivation inhibitor domain association, primary screening, Förster resonance energy transfer in intact living …; inhibition, % at 12.3 µM; 340,000 compounds, 0.098% hits; AID 743397; HEK cells, CFP/YFP FRET ICDI-IQ, plate reader, 10 min; percent FRET-ratio fall versus neutral wells;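 active = mean replicate inhibition of at least 30% and at least 1% of replicates passing that level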;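 also: 0% = median of the neutral control wells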
# ADAM10 inh – ADAM10 inhibition, QFRET primary screen. recombinant ADAM10, EDANS/DABCYL FRET peptide cleavage, 3 h. inhibition, % at 7 µM. 370,000 compounds, 0.62% hits;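 active = inhibition above a per-campaign cutoff equal to the mean of compounds falling between control-based bounds plus 3 SD, cut at about 20% in these data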;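 also: 0% = DMSO wells while the 100% control is not disclosed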
# Arr AP2 CP1 – inhibitors of human beta-arrestin and AP2 interaction; inhibition, % at 10 µM; GST-AP2 beads, FITC arrestin peptide binding, flow cytometry; GST-fused beta2-adaptin appendage, R879A mutant; 1,300 compounds, 2% hits; shares compounds with Arrestin-AP2 inh;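 active = inhibition above a set limit, roughly 3 SD of non-fluorescent compound noise, cut at about 38% in these data; inactive = inhibition at or below that limit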;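 also: loss of bead fluorescence from 50 nM FITC arrestin peptide bound to appendage; 0% = negative control wells and 100% = excess unlabelled arrestin peptide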
# GST-FITC bead – counter-screen for beta-arrestin AP2 inhibitors: GST-GSH bead binding | shares compounds with Arrestin-AP2 inh | GST-fluorescein binding to GSH beads, fluorescence | inhibition, % at 10 µM | 1,300 compounds, 2% hits;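 active = inhibition above 50%, about 3 SD of the inhibition seen with non-fluorescent compounds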;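 also: fluorescein maleimide labelled GST captured on 4 micron glutathione beads; higher means more loss of bead fluorescence from quenching or blocked binding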
# An asterisk follows results filed as active; i = inactive; / = no result given.
SMILES,ADAM17 inh,FAS-TE inh,CendR NRP1 mod,Arrestin-AP2 inh,CaV13 ICDI inh,ADAM10 inh,Arr AP2 CP1,GST-FITC bead
CC(C)Oc1ccc(C(=O)Nc2ccc(N3CCCC3)cc2)cc1,/,-1,-4,0,/,/,/,/
Cc1cc(C)nc(SCc2ccc(C(=O)N/N=C/c3cccc(O)c3O)cc2)n1,5,8,-7,-2,-5,19,/,/
Cc1cc(C)c2sc(N(CCCN(C)C)C(=O)c3ccc(S(=O)(=O)N(C)C4CCCCC4)cc3)nc2c1,4,26,-2,57*,-7,0,-2,-6
COc1ccc(CCC(C)NC2CCCCCCC2)cc1 (stereo not given),-3,-5,3,64*,-3,-1,19,9
CC[C@@H]1C(c2ccccc2)=NN(c2ccc(Br)cc2)[C@H]1C(=O)N1CCOC1=O,-67,29,-9,9,-7,-249,/,/
O=S(=O)(c1cccc(-c2cn3cccnc3n2)c1)N1CCCCCC1,-413,-6,-14,61*,-4,i,-1,-4
Cc1cccc(NC(=O)Nc2cccnc2)c1C,2,0,10,-10,/,-7,/,/
COc1ccc(-c2ccc(C(=O)NCC3CCOCC3)c3occc23)c(C)c1,-37,-2,-14,/,-9,-142,/,/
O=C(Nc1cccc2ccccc12)c1ccccc1NS(=O)(=O)c1cccc2cccnc12,-1,-10,2,5,-6,-8,/,/
CCn1nc(NS(=O)(=O)c2ccccc2)c2cc3cc(C)ccc3nc21,-2,-8,-1,62*,-7,-10,3,2
Oc1ccc2[nH]cc(-c3cccs3)c2c1-c1ccccc1,-2,/,/,/,/,-4,/,/
CCN(CC)CCn1c(=S)[nH]c2cc(C(=O)NCCc3ccc(OC)c(OC)c3)ccc2c1=O,-9,-2,3,/,-6,-33,/,/
CCN1CCCC1CN(Cc1cc2c(C)cc(C)cc2[nH]c1=O)C(=O)NC1CCCCC1 (stereo not given),-18,-9,-19,14,-5,-53,-6,-4
Cc1ccccc1CN1CCN(CC2CC2)CC1CCO (stereo not given),-5,-7,4,57*,-4,-5,4,-4
Cc1cccc(NCC(=O)N/N=C\c2cccc(Oc3ccccc3)c2)c1,8,21,-2,5,2,8,/,/
CCOc1ccc(S(=O)(=O)NC2CCCCCC2)cc1,-3,7,-7,57*,-6,1,-3,1
O=C(CSc1nnc(-c2ccccc2)n1-c1ccccc1)Nc1cccc2ccccc12,-2,/,/,/,/,-3,/,/
Cc1ccc(C(=O)NC(NCc2ccco2)C(Cl)(Cl)Cl)cc1 (stereo not given),-1,-8,-4,55*,-5,-3,3,-2
CC1CCCCC1NC(=O)CN1C(=O)NC(C)(c2ccc(OC(F)F)cc2)C1=O (stereo not given),-6,-1,4,-12,-3,-6,/,/
CCN1/C(=C2\SC(=S)N(Cc3ccccc3)C2=O)Sc2ccccc21,-2,-2,-23,107*,-3,0,9,-6
CCCN(C)C1CN(Cc2cn(Cc3ccc(C)cc3)nn2)S(=O)(=O)C1 (stereo not given),-3,-10,0,/,-11,-6,/,/
O=S1(=O)CCN(Cc2ccc(Cl)c(Cl)c2)CC1,-3,-5,-6,26,0,-3,/,/
CCOC(=O)C1=CCN(S(=O)(=O)c2ccc(Cl)cc2)C1c1cccc(Cl)c1 (stereo not given),5,/,/,/,-2,6,/,/
CCCN(CC1CC1)C(=O)CSc1nnc(-c2ccncc2)n1-c1ccc(OC)cc1,-1,/,/,/,/,-2,/,/
O=C(Nc1cccnc1Cl)c1noc2c1CCc1ccccc1-2,-6,2,-6,55*,-4,-3,10,-16
SMILES,ADAM17 inh,FAS-TE inh,CendR NRP1 mod,Arrestin-AP2 inh,CaV13 ICDI inh,ADAM10 inh,Arr AP2 CP1,GST-FITC bead
CCN(c1ccccc1)S(=O)(=O)c1cccc(C(=O)NCC2(N(C)C)CCCCC2)c1,-1,-6,1,14,-16,-6,17,-2
COC(=O)c1cccc(NC(=O)CN(c2ccc3c(c2)OCO3)S(C)(=O)=O)c1C,-1,-6,-1,61*,0,1,7,5
COc1cc2c(cc1OC)CN(C(=S)Nc1ccc(OC(F)F)cc1)CC2,-6,3,-2,56*,-5,-14,0,-3
Cc1ccccc1NC(=O)Nc1cnccn1,-6,-6,-13,15,-6,-10,6,-6
Nc1c(C(=O)NCc2cccs2)nnn1CC(=O)Nc1cccc(Cl)c1,-4,-3,-4,99*,-4,-8,16,21
O=C(O)COc1ccccc1C=NNC(=O)c1ccccc1NS(=O)(=O)c1cccs1,-4,-7,-18,-26,-5,1,/,/
COc1ccc(Nc2nc(N/N=C/c3ccc(N(C)C)cc3)nc(C)c2[N+](=O)[O-])cc1,-3,-9,-5,103*,-9,-1,3,0
O=c1cc(N2CCN(c3cccc(C(F)(F)F)c3)CC2)[nH]c(=O)n1-c1ccccc1,0,/,/,/,/,9,/,/
COc1cccc(CN(C)C(=O)C2CCC(=O)N(Cc3cccc(F)c3)C2)c1 (stereo not given),2,-4,2,42,-12,-9,-2,-1
O=C(O)C1OC(C(=O)O)C(C(=O)O)C1C(=O)O (stereo not given),-2,-7,-27,58*,-2,1,-3,-3
CCN1C(=O)[C@H]2[C@@H](c3ccc(C)cc3)N3C(=O)N(c4cccc(Cl)c4)C(=O)[C@@]3(CC(C)C)[C@H]2C1=O,5,12,12,7,-6,11,/,/
NS(=O)(=O)c1ccc(CCNS(=O)(=O)c2cccc3nsnc23)cc1,-1,-6,9,62*,-7,8,-8,-5
CCCOC(=O)C1=C(C)N(C)C(=O)NC1c1cc2c(cc1Br)OCO2 (stereo not given),1,6,5,-7,-6,6,/,/
C#CCNC(=O)C[C@@H]1C[C@@]2(C(=O)OCC)CCCC=C2N(Cc2cccc3ccccc23)C1=O,6,3,-16,/,-6,7,/,/
CC[n+]1c(/C=C/Nc2ccccc2)oc2ccc(OC)cc21,-7,-9,-84,58*,-5,-10,-15,-2
COc1cc(CCc2ccccc2)c(C(=O)O)c(O)c1CC=C(C)C,5,19,-26,-2,/,-6,/,/
COc1ccc(NS(=O)(=O)c2cccc(C(=O)NCC3(N(C)C)CCCCC3)c2)cc1,0,-11,-6,55*,-2,5,-4,-9
